Calls of active or inactive are those of the source.

The species entered for data set [1] is Mus musculus. As to the kind of experiment: Inhibition of SEW2871-induced protection against VEGF-induced capillary leakage in Balb/cByJ mouse assessed as skin leakage of Evans blue dye from plasma into interstitial spaces by Miles assay. The data set is classed as functional, organism-based. The note with it: Skin of body. A digest of the protocol:
(§1)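 Male Balb/cByJ mice (30 g) got i.p. vehicle (10 mM Na2CO3, 2% β-hydroxypropyl-cyclodextran) or antagonist 10 mg/kg, then oral SEW2871 20 mg/kg or vehicle. At 4.5 h, 0.5% Evans blue was given i.v. Intradermal murine VEGF165 (100 ng) or PBS/0.1% BSA was injected in triplicate. After 30 min, skin biopsies were extracted in formamide at 58 °C and read at 565 nm (VEGF minus BSA). ANOVA/Bonferroni.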

Data set [2] concerns Mus musculus. As to the kind of experiment: Inhibition of SEW2871-induced lymphocyte maturation in C57BL1/6J mouse assessed as medullary thymocyte phenotypic maturation at 10 to 20 mg/kg, ip. Type of data set: functional, organism-based. The procedure, abridged:
(§2)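 Mice received oral SEW2871 (20 mg/kg) with or without i.p. antagonist (10 mg/kg). Thymi were removed at 5 h and CD69 on single-positive CD4+ thymocytes was measured by flow cytometry. n=3.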

Data set [3] has as its target T1, Sphingosine 1-phosphate receptor 1 (Homo sapiens, UniProt P21453). As to the kind of experiment: Antagonist activity at human S1P1 receptor expressed in CHO cells assessed as inhibition of SEW2871-induced [35S]GTPgamma binding. Type of data set: functional, cell-based. The procedure, abridged:
(§3)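 Membranes from CHO cells stably expressing human S1P1. [35S]GTPγS binding with serial dilutions of S1P or SEW2871 added (1–10 µg protein per well), with or without 30 min antagonist preincubation. Binding was normalized to the percentage induced by maximal S1P. Ki derived from the agonist EC50 shift.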

Data set [4] has as its system Mus musculus. The data set is described as follows: Inhibition of SEW2871-induced lymphocyte egress in C57BL1/6J mouse assessed as blood lymphocyte sequestration at 10 to 20 mg/kg, ip. Type of data set: functional, organism-based. A digest of the protocol:
(§4)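 C57BL6 mice were given antagonist i.p. (10 mg/kg, or 3 mg/kg where stated) at the time of oral SEW2871 (up to 20 mg/kg) or vehicle. At 5 h, EDTA blood was taken for full blood counts and differential counts on a veterinary autoanalyzer calibrated for mouse. Blood lymphocyte data pooled n=12 per group; Student's t-test.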

In data set [5] the test system is Mus musculus. The data set is described as follows: Toxicity in ip dosed C57BL1/6J mouse assessed as induction of spontaneous pulmonary edema by Evan blue dye leakage assay. Type of data set: organism-based. Particulars: in vivo.
The target in data set [6] is T1, Sphingosine 1-phosphate receptor 1. The data set is described as follows: Antagonist activity at human S1P1 receptor expressed in CHO cells assessed as inhibition of S1P-induced [35S]GTPgamma binding. Type of data set: functional, cell-based. A digest of the protocol: as §3
In data set [7] the test system is Mus musculus. As to the kind of experiment: Effect on CD69 expression in single positive CD4+ thymocytes in thymic medulla of C57BL1/6J mouse at 10 mg/kg, ip by FACS method. Type of data set: organism-based. Further details: dose 10 mg/kg, route intraperitoneal. Particulars: in vivo. The procedure, abridged:
as §2
For orientation: A flow cytometer gives signals particle by particle.

The target in data set [8] is Sphingosine 1-phosphate receptor 5 (Homo sapiens) (UniProt Q9H228). As to the kind of experiment: Antagonist activity at human S1P5 receptor expressed in CHO cells assessed as inhibition of S1P-induced [35S]GTPgamma binding at 10 uM. Type of data set: functional, cell-based. The procedure, abridged: (§5)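 Membranes from CHO cells expressing human S1P2, S1P3 or S1P5. [35S]GTPγS binding with serial dilutions of S1P added to membranes (1–10 µg protein per well), with or without 30 min preincubation. Antagonist concentrations were as previously described.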

The nature of data set [9]: Half life in cannulated rat at 1 mg/kg, iv by LC-MS method. The data set is classed as ADME, organism-based. More on the design: dose 1 mg/kg, route intravenous. The note with it: in vivo. A digest of the protocol: (§6)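 Cannulated rats (n=3) were given 1 mg/kg i.v. Plasma levels were followed by LC-MS to derive half-life, steady-state volume of distribution and plasma clearance.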

The test system of data set [10] is Mus musculus. The data set is described as follows: Inhibition of SEW2871-induced lymphopenia in C57BL1/6J mouse at 3 mg/kg, ip. The data set is classed as functional, organism-based. More on the design: dose 3 mg/kg. The procedure, abridged: as §4
Data set [11] in a line: Plasma concentration in mouse at 10 mg/kg, ip after 5 hrs. Type of data set: ADME, organism-based. More on the design: dose 10 mg/kg, route intraperitoneal. A digest of the protocol: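 Plasma concentration measured by LC-MS in mice 5 h after i.p. injection of 10 mg/kg.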
For data set [12], the target named is T1, Sphingosine 1-phosphate receptor 1. The data set is described as follows: Antagonist activity at human S1P1 receptor expressed in CHO cells assessed as inhibition of S1P-induced ERK1/2 phosphorylation at 10 uM by Western blot. Type of data set: functional, cell-based. A digest of the protocol:
(§7)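 CHO cells stably expressing human S1P1 or S1P3 were grown to 50% confluence and serum-starved for 16 h. Cells were preincubated 1 h with antagonist at 10 µM, then stimulated 5 min with S1P or SEW2871 in serum-free medium with 0.1% fatty-acid-free BSA. Western blots of lysates gave phospho-ERK1/2 and phospho-Akt band intensities normalized to total ERK1/2 or Akt. n≥3.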

Data set [13] shares this target. As to the kind of experiment: Antagonist activity at human S1P1 receptor expressed in CHO cells assessed as inhibition of SEW2871-induced Akt phosphorylation at 10 uM by Western blot. The data set is classed as functional, cell-based. A digest of the protocol: as §7
On the technique in general: A western blot detects proteins with antibodies after separation by electrophoresis.

Data set [14] has as its target Sphingosine 1-phosphate receptor 3 (Homo sapiens) (UniProt Q99500). The data set is described as follows: Antagonist activity at human S1P3 receptor expressed in CHO cells assessed as inhibition of S1P-induced ERK1/2 phosphorylation at 10 uM by Western blot. The data set is classed as functional, cell-based. The procedure, abridged: as §7
For data set [15], the target named is Sphingosine 1-phosphate receptor 2 (Homo sapiens) (UniProt O95136). As to the kind of experiment: Agonist activity at human S1P2 receptor expressed in CHO cells assessed as stimulation of [35S]GTPgamma binding at 10 uM. Type of data set: functional, cell-based. The procedure, abridged:
as §5

Data set [16] deals with Mus musculus. The data set is described as follows: Toxicity in ip dosed C57BL1/6J mouse assessed as effect on percentage of lymphocyte within total WBCs counts in peripheral blood at 10 mg/kg, ip. Type of data set: organism-based. Further details: dose 10 mg/kg, route intraperitoneal. Particulars: in vivo. A digest of the protocol: as §4
The target of data set [17] is Sphingosine 1-phosphate receptor 5 (Homo sapiens) (UniProt Q9H228). As to the kind of experiment: Agonist activity at human S1P5 receptor expressed in CHO cells assessed as stimulation of [35S]GTPgamma binding at 10 uM. The data set is classed as functional, cell-based. A digest of the protocol:
as §5

The target of data set [18] is Sphingosine 1-phosphate receptor 3 (Homo sapiens) (UniProt Q99500). As to the kind of experiment: Antagonist activity at human S1P3 receptor expressed in CHO cells assessed as inhibition of S1P-induced [35S]GTPgamma binding at 10 uM. The data set is classed as functional, cell-based. The procedure, abridged: as §5
Data set [19] has as its target T1, Sphingosine 1-phosphate receptor 1. As to the kind of experiment: Inhibition of GFP-tagged human S1P1 receptor internalization expressed in HEK293 cells at 10 uM by fluorimetric assay. Type of data set: cell-based.
Data set [20] relates to Mus musculus. The data set is described as follows: Inhibition of SEW2871-induced loss of CD69 expression in single positive CD4+ thymocytes in thymic medulla of C57BL1/6J mouse at 10 mg/kg, ip by FACS method. The data set is classed as functional, organism-based. More on the design: dose 10 mg/kg. The procedure, abridged: as §2
In data set [21] the target is Sphingosine 1-phosphate receptor 3 (Homo sapiens) (UniProt Q99500). As to the kind of experiment: Agonist activity at human S1P3 receptor expressed in CHO cells assessed as stimulation of [35S]GTPgamma binding at 10 uM. Type of data set: functional, cell-based. A digest of the protocol: as §5
For data set [22], the species on record is Mus musculus. The data set is described as follows: Potentiation of VEGF-induced capillary leakage in Balb/cByJ mouse assessed as skin leakage of Evans blue dye from plasma into interstitial spaces Miles assay. Type of data set: functional, organism-based. The note with it: Skin of body. The procedure, abridged:
as §1

Data set [23] concerns Mus musculus. As to the kind of experiment: Inhibition of SEW2871-induced medullary arrest of T cells in inguinal lymph nodes of BALB/c mouse at 10 mg/kg, iv by FITC-conjugated dextran staining based In vivo two-photon imaging method. The data set is classed as functional, organism-based. Further details: dose 10 mg/kg. The note with it: T-cell. A digest of the protocol: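 Adoptively transferred CFSE-labelled CD4+ T cells in BALB/c mice. Mice were dosed orally with SEW2871 (10 mg/kg), and the inguinal lymph node was imaged by intravital two-photon microscopy 4–6 h later. Medullary sinus labelled with footpad rhodamine-dextran. Antagonist 10 mg/kg given i.v. during imaging; instantaneous T-cell velocities tracked in medulla and cortex.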

In data set [24] the target is T1, Sphingosine 1-phosphate receptor 1. The data set is described as follows: Antagonist activity at human S1P1 receptor expressed in CHO cells assessed as inhibition of S1P-induced Akt phosphorylation at 10 uM by Western blot. The data set is classed as functional, cell-based. The procedure, abridged: as §7
A short description of data set [25]: Plasma clearance in cannulated rat at 1 mg/kg, iv by LC-MS method. The data set is classed as ADME, organism-based. More on the design: dose 1 mg/kg, route intravenous. A digest of the protocol:
as §6

Data set [26] has as its target T1, Sphingosine 1-phosphate receptor 1. The data set is described as follows: Antagonist activity at human S1P1 receptor expressed in CHO cells assessed as inhibition of SEW2871-induced ERK1/2 phosphorylation at 10 uM by Western blot. The data set is classed as functional, cell-based. The procedure, abridged:
as §7

The nature of data set [27]: Volume of distribution at steady state in cannulated rat at 1 mg/kg, iv by LC-MS method. The data set is classed as ADME, organism-based. Further details: dose 1 mg/kg, route intravenous. The note with it: in vivo, read-out: Vdss. A digest of the protocol:
as §6

The subject of data set [28] is Mus musculus. As to the kind of experiment: Toxicity in ip dosed C57BL1/6J mouse assessed as effect on lymphocyte number at 10 mg/kg, ip. Type of data set: organism-based. More on the design: dose 10 mg/kg, route intraperitoneal. Particulars: in vivo. The procedure, abridged:
as §4

The target of data set [29] is Sphingosine 1-phosphate receptor 2 (Homo sapiens) (UniProt O95136). As to the kind of experiment: Antagonist activity at human S1P2 receptor expressed in CHO cells assessed as inhibition of S1P-induced [35S]GTPgamma binding at 10 uM. The data set is classed as functional, cell-based. A digest of the protocol:
as §5

Data set [30] has as its target Sphingosine 1-phosphate receptor 3 (Homo sapiens) (UniProt Q99500). The data set is described as follows: Antagonist activity at human S1P3 receptor expressed in CHO cells assessed as inhibition of S1P-induced Akt phosphorylation at 10 uM by Western blot. The data set is classed as functional, cell-based. A digest of the protocol: as §7

Chain of Sphingosine 1-phosphate receptor 3 (Homo sapiens) (Q99500 whole entry): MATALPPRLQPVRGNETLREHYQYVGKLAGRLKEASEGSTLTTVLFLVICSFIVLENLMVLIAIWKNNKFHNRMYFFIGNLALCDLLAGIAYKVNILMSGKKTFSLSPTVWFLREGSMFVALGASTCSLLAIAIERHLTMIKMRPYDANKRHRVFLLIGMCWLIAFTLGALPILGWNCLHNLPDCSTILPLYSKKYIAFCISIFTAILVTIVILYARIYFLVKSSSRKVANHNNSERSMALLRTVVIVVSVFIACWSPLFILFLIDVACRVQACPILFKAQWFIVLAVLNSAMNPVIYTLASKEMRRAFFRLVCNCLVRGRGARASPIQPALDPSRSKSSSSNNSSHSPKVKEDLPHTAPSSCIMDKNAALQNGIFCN
T1 sequence (P21453 whole entry): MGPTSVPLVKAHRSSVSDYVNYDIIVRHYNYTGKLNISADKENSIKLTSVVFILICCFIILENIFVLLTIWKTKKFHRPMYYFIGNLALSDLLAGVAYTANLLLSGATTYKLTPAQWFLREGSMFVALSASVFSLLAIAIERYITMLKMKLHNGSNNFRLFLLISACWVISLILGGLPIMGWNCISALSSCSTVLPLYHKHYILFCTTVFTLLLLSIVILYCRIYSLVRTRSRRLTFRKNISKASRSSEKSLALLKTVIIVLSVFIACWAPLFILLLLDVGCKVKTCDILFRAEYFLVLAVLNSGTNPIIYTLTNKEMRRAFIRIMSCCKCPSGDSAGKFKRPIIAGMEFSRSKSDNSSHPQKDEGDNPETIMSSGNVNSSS
Chain of Sphingosine 1-phosphate receptor 2 (Homo sapiens) (O95136 whole entry): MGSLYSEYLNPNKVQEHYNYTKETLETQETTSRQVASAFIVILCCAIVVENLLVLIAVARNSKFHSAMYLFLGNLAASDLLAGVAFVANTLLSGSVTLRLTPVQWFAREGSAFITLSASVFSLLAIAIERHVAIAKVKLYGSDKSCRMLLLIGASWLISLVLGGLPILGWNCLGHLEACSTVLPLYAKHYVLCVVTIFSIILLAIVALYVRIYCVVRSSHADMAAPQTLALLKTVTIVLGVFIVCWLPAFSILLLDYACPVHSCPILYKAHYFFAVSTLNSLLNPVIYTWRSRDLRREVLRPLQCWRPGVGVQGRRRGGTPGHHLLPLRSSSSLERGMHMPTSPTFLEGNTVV
Chain of Sphingosine 1-phosphate receptor 5 (Homo sapiens) (Q9H228 whole entry): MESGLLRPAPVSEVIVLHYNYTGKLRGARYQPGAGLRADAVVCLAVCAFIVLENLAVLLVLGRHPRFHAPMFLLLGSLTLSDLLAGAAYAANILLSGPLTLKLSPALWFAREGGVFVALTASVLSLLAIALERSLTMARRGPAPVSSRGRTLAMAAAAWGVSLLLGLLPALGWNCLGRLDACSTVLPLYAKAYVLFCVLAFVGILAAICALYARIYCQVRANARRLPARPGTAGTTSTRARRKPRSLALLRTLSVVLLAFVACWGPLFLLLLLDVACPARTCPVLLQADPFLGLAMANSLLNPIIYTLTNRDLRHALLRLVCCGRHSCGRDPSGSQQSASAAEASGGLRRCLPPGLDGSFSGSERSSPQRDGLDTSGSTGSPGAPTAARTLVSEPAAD

For the molecule `CCCCCCc1cccc(NC(=O)[C@@H](N)CCP(=O)(O)O)c1`, the inhibition entry in the data set listed under Mus musculus [1], in the data set with Mus musculus [2] and in the data set on Mus musculus [4] was “inactive” throughout. Moreover, the Ki (as a rule, the equilibrium dissociation constant of an inhibitor or competing ligand from its target) in data set [3] came to 2.84 µM; in data set [6], 4.63 µM. Besides, the Activity result in the data set with Mus musculus [5] was “Non-toxic”.

As to `CCCCCCc1cccc(NC(=O)[C@H](N)CCP(=O)(O)O)c1`, the Activity entry was “Non-toxic” in the data set on Mus musculus [7], “Non-toxic” in the data set on Mus musculus [16], “Dose-dependent effect” with Mus musculus [5] and “Non-toxic” in the data set with Mus musculus [28]. Besides, the inhibition entry in [8], in data set [14], in [18], in data set [29] and in data set [30] was “inactive” in each case. Besides, in [9], the half-life (in general, the time needed for the level to fall by half in the phase considered) came to 1.22 h. For the same molecule, the inhibition entry (in the data set on Mus musculus [10]; in [13]; in the data set filed under Mus musculus [1]; in [19]; with Mus musculus [20]; in the data set on Mus musculus [2]) was “Active” in each case. Besides, the inhibition result (with Mus musculus [23]; in the data set with Mus musculus [4]; in data set [26]) was “Active” throughout. Besides, in [11], the concentration at 5 h amounted to 268 nM. Moreover, the inhibition in data set [12] and in data set [24] was over 70% in each case. Also, the result in data set [15], in data set [17] and in data set [21] was inactive. Further, the figures for the Ki in data set [3] and in data set [6] were 0.018 µM and 0.077 µM, respectively. Moreover, the result in the data set listed under Mus musculus [22] was Active. Besides, the clearance (as a rule, a measure of how efficiently the substance is removed, as volume per time) in data set [25] amounted to 4.63 mL/min/kg. Besides, the Vd in data set [27] was found to be 0.46 L/kg.

Source of the values: ChEMBL document CHEMBL1221186, “Enhancement of capillary leakage and restoration of lymphocyte egress by a chiral S1P1 antagonist in vivo” (Nat Chem Biol, 2006).
